In ChEMBL document CHEMBL1135530, “Selective alpha4beta7 integrin antagonists and their potential as antiinflammatory agents” (J Med Chem, 2002) one finds IC50 data, which are given here for 20 molecules.

For one experiment, the target named is T1, Integrin alpha-4/beta-7 (Homo sapiens, UniProt P13612+P26010).
T1 sequence (P13612 whole entry): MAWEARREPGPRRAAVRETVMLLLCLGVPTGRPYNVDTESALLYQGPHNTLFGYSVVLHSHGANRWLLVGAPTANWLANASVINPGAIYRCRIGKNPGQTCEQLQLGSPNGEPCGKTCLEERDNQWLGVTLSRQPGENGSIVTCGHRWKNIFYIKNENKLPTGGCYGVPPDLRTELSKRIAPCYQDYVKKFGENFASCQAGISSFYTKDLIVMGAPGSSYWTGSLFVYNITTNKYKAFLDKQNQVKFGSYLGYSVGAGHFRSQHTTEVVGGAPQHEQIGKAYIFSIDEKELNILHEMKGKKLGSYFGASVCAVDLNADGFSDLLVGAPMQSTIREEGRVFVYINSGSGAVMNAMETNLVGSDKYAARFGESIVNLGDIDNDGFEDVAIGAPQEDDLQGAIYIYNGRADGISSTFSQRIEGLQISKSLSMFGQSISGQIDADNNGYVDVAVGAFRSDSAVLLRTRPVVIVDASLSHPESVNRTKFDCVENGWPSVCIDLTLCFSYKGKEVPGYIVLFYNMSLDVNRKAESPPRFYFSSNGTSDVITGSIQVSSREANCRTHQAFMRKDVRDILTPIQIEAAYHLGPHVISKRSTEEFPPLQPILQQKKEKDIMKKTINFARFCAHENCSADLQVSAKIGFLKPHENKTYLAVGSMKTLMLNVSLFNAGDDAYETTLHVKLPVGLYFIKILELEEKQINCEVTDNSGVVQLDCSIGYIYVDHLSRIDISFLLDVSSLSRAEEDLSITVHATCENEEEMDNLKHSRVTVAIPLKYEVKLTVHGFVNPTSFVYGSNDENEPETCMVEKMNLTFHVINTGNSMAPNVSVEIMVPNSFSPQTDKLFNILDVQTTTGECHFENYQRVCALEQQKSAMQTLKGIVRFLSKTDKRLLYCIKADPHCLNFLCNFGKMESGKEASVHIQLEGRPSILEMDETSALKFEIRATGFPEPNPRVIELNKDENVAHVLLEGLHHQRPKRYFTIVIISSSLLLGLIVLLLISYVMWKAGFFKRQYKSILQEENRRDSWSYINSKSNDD
T1 sequence (P26010 whole entry): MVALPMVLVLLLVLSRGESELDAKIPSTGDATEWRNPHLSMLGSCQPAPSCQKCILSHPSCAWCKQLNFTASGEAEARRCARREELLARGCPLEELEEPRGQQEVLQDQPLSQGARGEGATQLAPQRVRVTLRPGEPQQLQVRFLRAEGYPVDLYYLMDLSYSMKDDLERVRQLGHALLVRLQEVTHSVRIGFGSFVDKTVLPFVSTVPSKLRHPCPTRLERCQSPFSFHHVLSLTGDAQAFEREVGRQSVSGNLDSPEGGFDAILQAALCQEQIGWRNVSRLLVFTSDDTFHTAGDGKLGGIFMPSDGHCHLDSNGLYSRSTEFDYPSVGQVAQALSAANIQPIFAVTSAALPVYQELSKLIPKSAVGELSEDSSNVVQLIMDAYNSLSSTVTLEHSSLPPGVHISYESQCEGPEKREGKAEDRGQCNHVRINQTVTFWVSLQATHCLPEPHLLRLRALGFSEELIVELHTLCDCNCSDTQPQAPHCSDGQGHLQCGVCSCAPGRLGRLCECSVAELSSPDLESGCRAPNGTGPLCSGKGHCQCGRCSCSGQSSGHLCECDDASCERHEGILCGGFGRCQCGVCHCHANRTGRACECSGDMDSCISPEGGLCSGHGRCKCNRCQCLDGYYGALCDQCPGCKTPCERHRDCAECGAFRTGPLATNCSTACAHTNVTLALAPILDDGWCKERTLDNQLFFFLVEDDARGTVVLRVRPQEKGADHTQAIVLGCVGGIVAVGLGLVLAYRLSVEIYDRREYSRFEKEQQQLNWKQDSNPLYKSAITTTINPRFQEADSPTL
Put plainly: Ability to block the alpha4-beta7 integrin-MAdCAM-1 binding interaction using a protein ELISA format. Format: protein-complex assay. A digest of the protocol:
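Plates coated overnight at 4 °C with anti-human α4 antibody 9F10 (2 µg/mL), blocked in Tris pH 7.5 buffer with 1 mM MnCl2, Tween-20 and 0.5% BSA, then loaded with α4β7 purified from transfected JY cells (2 µg/mL). Compounds (1 nM–200 µM final, triplicate) plus MAdCAM-1-Ig-HRP (1 µg/mL), 2 h room temperature. TMB read at 450 nm; IC50 at half-maximal absorbance.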
A general note: An ELISA detects its analyte on a solid surface through an enzyme-linked reagent.

The next experiment concerns the target Integrin alpha-4/beta-1 (Homo sapiens, UniProt P05556+P13612). The experiment in a line: Inhibitory concentration affording 50% inhibition of alpha4-beta1 integrin binding to VCAM-1, using ELISA assay. Format: protein-complex assay. A digest of the protocol: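 α4β1 extracted from Ramos cell membranes (lectin chromatography, gel filtration in 1% octylglucoside), with 1 mM MnCl2 throughout. Wells coated with 4 µg/mL recombinant soluble human VCAM-1 (5 N-terminal Ig domains, from CHO cells) and blocked with 1% BSA. Inhibitor and receptor 2 h at 37 °C in Tris pH 7.4. Bound receptor detected with anti-β1 mAb 2D4.6, then HRP anti-mouse and TMB at 450 nm. IC50 at half-maximal absorbance.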

Peptide text beside a SMILES is read from it.

Sequence of Integrin alpha-4/beta-1 (P05556 whole entry, one chain of several, the tested form may be a part): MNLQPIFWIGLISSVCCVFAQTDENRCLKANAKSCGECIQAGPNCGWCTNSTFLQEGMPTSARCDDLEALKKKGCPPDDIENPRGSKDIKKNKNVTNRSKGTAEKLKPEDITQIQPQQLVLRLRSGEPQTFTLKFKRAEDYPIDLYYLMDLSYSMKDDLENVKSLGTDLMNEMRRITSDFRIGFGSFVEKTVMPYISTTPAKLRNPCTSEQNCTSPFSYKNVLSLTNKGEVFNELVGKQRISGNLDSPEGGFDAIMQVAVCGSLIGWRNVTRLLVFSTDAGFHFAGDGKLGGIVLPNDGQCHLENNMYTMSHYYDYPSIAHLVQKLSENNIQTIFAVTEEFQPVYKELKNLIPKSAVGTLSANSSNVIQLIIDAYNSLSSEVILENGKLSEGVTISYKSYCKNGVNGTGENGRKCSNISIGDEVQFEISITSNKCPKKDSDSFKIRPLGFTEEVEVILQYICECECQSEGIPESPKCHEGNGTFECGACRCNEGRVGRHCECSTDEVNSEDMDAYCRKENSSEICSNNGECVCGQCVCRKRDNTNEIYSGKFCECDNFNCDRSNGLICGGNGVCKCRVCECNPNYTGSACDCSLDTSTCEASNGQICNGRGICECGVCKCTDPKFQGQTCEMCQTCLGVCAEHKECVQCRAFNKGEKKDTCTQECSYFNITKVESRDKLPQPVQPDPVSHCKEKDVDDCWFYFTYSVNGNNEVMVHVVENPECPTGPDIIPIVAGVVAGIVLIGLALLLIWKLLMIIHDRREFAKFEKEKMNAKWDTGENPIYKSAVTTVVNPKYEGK

Regarding `CC(C)C[C@@H]1NC(=O)[C@H]([C@@H](C)O)NC(=O)[C@H](CC(=O)O)NC(=O)[C@H](CO)NC(=O)[C@H](CCCCN)NC(=O)[C@@H](N)CSSC[C@@H](C(N)=O)NC1=O`, the concentration for half-maximal inhibition (IC50) at Integrin alpha-4/beta-7 worked out at 0.25 µM; on Integrin alpha-4/beta-1 it was 1.5 µM.
In the same order, the values of `CC(C)C[C@@H]1NC(=O)[C@H]([C@@H](C)O)NC(=O)[C@H](CC(N)=O)NC(=O)[C@H](CO)NC(=O)[C@H](CCCNC(=N)N)NC(=O)[C@@H](N)CSSC[C@@H](C(=O)O)NC1=O` are 40 µM and 2.2 µM.
In the same order, the values of `CC(C)C[C@@H]1NC(=O)[C@H]([C@@H](C)O)NC(=O)[C@H](CC(=O)O)NC(=O)[C@H]([C@@H](C)O)NC(=O)[C@H](CCCN=C(N)N)NC(=O)[C@@H](N)CSSC[C@@H](C(N)=O)NC1=O` are 2.1 µM and 7.4 µM.
Taken in the same sequence, the figures for `CSCC[C@H](N)C(=O)N[C@@H](CC(=O)O)C(=O)N[C@H]1CSSC[C@@H](C(=O)NCC(N)=O)NC(=O)[C@H](CC(C)C)NC(=O)[C@H]([C@@H](C)O)NC(=O)[C@H](CC(=O)O)NC(=O)[C@H](CO)NC(=O)[C@H](CCCN=C(N)N)NC1=O` (HELM PEPTIDE1{M.D.C.R.S.D.T.L.C.G.[am]}$PEPTIDE1,PEPTIDE1,3:R3-9:R3$$$V2.0) were 0.34 µM and 8.8 µM.
As to `CC(C)C[C@@H]1NC(=O)[C@H](C(C)C)NC(=O)[C@H](CC(=O)O)NC(=O)[C@H](CO)NC(=O)[C@H](CCCN=C(N)N)NC(=O)[C@@H](N)CSSC[C@@H](C(N)=O)NC1=O`, the 50% inhibitory concentration (IC50) at Integrin alpha-4/beta-7 worked out at 0.84 µM; at Integrin alpha-4/beta-1, 13 µM.
In the same order, the values of `CC(C)C[C@@H]1NC(=O)[C@H]([C@@H](C)O)NC(=O)[C@H](CCC(=O)O)NC(=O)[C@H](CO)NC(=O)[C@H](CCCN=C(N)N)NC(=O)[C@@H](N)CSSC[C@@H](C(N)=O)NC1=O` are 30 µM and 3 µM.
Turning to `C[C@@H](O)[C@@H]1NC(=O)[C@H](CC(=O)O)NC(=O)[C@H](CO)NC(=O)[C@H](CCCN=C(N)N)NC(=O)[C@@H](N)CSSC[C@@H](C(N)=O)NC(=O)CNC1=O`, the IC50 at Integrin alpha-4/beta-7 was 11 µM; on Integrin alpha-4/beta-1, > 100 µM.
For `CC(C)C[C@@H]1NC(=O)[C@H]([C@@H](C)O)NC(=O)[C@H](CC(=O)O)NC(=O)[C@H](CO)NC(=O)[C@H](CCCNC(=N)N)NC(=O)[C@@H](NC(=O)[C@@H](N)CC(=O)O)CSSC[C@@H](C(N)=O)NC1=O` (HELM PEPTIDE1{D.C.R.S.D.T.L.C.[am]}$PEPTIDE1,PEPTIDE1,2:R3-8:R3$$$V2.0), the concentration for half-maximal inhibition (IC50) was determined as 0.52 µM at Integrin alpha-4/beta-7 and 8.6 µM on Integrin alpha-4/beta-1.
In the same order, the values of `CC(C)C[C@@H]1NC(=O)[C@H](C)NC(=O)[C@H](CC(=O)O)NC(=O)[C@H](CO)NC(=O)[C@H](CCCN=C(N)N)NC(=O)[C@@H](N)CSSC[C@@H](C(N)=O)NC1=O` (HELM PEPTIDE1{C.R.S.D.A.L.C.[am]}$PEPTIDE1,PEPTIDE1,1:R3-7:R3$$$V2.0) are 10 µM and 60 µM.
In the same order, the values of `CC(C)C[C@@H]1NC(=O)[C@H]([C@@H](C)O)NC(=O)[C@H](CC(=O)O)NC(=O)[C@H](CO)NC(=O)[C@H](CCCN=C(N)N)NC(=O)[C@@H](NC(=O)[C@@H](N)CC(=O)O)CSSC[C@@H](C(=O)NCC(=O)N[C@@H](CCC(=O)O)C(N)=O)NC1=O` (HELM PEPTIDE1{D.C.R.S.D.T.L.C.G.E.[am]}$PEPTIDE1,PEPTIDE1,2:R3-8:R3$$$V2.0) are 0.26 µM and 8.3 µM.
In the same order, the values of `CC(C)[C@@H]1NC(=O)[C@H]([C@@H](C)O)NC(=O)[C@H](CC(=O)O)NC(=O)[C@H](CO)NC(=O)[C@H](CCCNC(=N)N)NC(=O)[C@@H](N)CSSC[C@@H](C(N)=O)NC1=O` are 4.5 µM and 59 µM.
For `CC(C)C[C@@H]1NC(=O)[C@H]([C@@H](C)O)NC(=O)[C@H](CC(N)=O)NC(=O)[C@H](CO)NC(=O)[C@H](CCCNC(=N)N)NC(=O)[C@@H](N)CSSC[C@@H](C(N)=O)NC1=O`, the IC50 was 175 µM on Integrin alpha-4/beta-7 and 88 µM at Integrin alpha-4/beta-1.
In the same order, the values of `CSCC[C@@H]1NC(=O)[C@H](CCCN=C(N)N)NC(=O)[C@@H](N)CSSC[C@@H](C(N)=O)NC(=O)[C@H](CC(C)C)NC(=O)[C@H]([C@@H](C)O)NC(=O)[C@H](CC(=O)O)NC1=O` are 2.2 µM and 3.2 µM.
`CC(C)C[C@@H]1NC(=O)[C@H]([C@@H](C)O)NC(=O)[C@H](C)NC(=O)[C@H](CO)NC(=O)[C@H](CCCN=C(N)N)NC(=O)[C@@H](N)CSSC[C@@H](C(N)=O)NC1=O` (HELM PEPTIDE1{C.R.S.A.T.L.C.[am]}$PEPTIDE1,PEPTIDE1,1:R3-7:R3$$$V2.0): the IC50 on Integrin alpha-4/beta-7 and on Integrin alpha-4/beta-1 was > 100 µM throughout.
For the molecule `CC(C)C[C@@H]1NC(=O)[C@H]([C@@H](C)O)NC(=O)[C@H](CC(=O)O)NC(=O)[C@H](CO)NC(=O)[C@H](Cc2ccc(O)cc2)NC(=O)[C@@H](N)CSSC[C@@H](C(N)=O)NC1=O`, the half-maximal inhibitory concentration (IC50) on Integrin alpha-4/beta-7 was found to be 0.13 µM; at Integrin alpha-4/beta-1, 0.009 µM.
Taken in the same sequence, the figures for `CC(C)C[C@@H]1NC(=O)[C@H]([C@@H](C)O)NC(=O)[C@H](CC(=O)O)NC(=O)[C@H](CO)NC(=O)[C@H](CCCNC(=N)N)NC(=O)[C@@H](N)CSSC[C@@H](C(=O)NCC(N)=O)NC1=O` (HELM PEPTIDE1{C.R.S.D.T.L.C.G.[am]}$PEPTIDE1,PEPTIDE1,1:R3-7:R3$$$V2.0) were 0.11 µM and 3.8 µM.
Taken in the same sequence, the figures for `CC(C)C[C@@H]1NC(=O)[C@H]([C@@H](C)O)NC(=O)[C@H](CC(=O)O)NC(=O)[C@H](CO)NC(=O)[C@H](Cc2ccccc2)NC(=O)[C@@H](N)CSSC[C@@H](C(N)=O)NC1=O` were 0.55 µM and 0.05 µM.
Taken in the same sequence, the figures for `CC(C)C[C@H]1NC(=O)[C@H]([C@H](C)O)NC(=O)[C@H](CC(=O)O)NC(=O)[C@H](CO)NC(=O)[C@@H](CCCN=C(N)N)NC(=O)[C@H](N)CSSC[C@H](C(N)=O)NC1=O` were > 100 µM and > 100 µM.
Regarding `CC(C)C[C@@H]1NC(=O)[C@H]([C@@H](C)O)NC(=O)[C@H](CCC(N)=O)NC(=O)[C@H](CO)NC(=O)[C@H](CCCNC(=N)N)NC(=O)[C@@H](N)CSSC[C@@H](C(N)=O)NC1=O` (HELM PEPTIDE1{C.R.S.Q.T.L.C.[am]}$PEPTIDE1,PEPTIDE1,1:R3-7:R3$$$V2.0), the half-maximal inhibitory concentration (IC50) on Integrin alpha-4/beta-7 and at Integrin alpha-4/beta-1 was > 100 µM each time.
For `CSCC[C@H](N)C(=O)N[C@@H](CC(=O)O)C(=O)N[C@H]1CSSC[C@@H](C(N)=O)NC(=O)[C@H](CC(C)C)NC(=O)[C@H]([C@@H](C)O)NC(=O)[C@H](CC(=O)O)NC(=O)[C@H](CO)NC(=O)[C@H](CCCN=C(N)N)NC1=O` (HELM PEPTIDE1{M.D.C.R.S.D.T.L.C.[am]}$PEPTIDE1,PEPTIDE1,3:R3-9:R3$$$V2.0), the IC50 at Integrin alpha-4/beta-7 is 0.64 µM; at Integrin alpha-4/beta-1, 11.8 µM.

The term IC50 denotes the concentration that gives 50% inhibition. Lower therefore signals greater potency in that assay.
